Measurements as given in article PMC9715912 (Cell Reports, 2022).

Key:
Assay type in all cases: in vivo, Mus musculus
[1] = tested on: hypothalamus (ME/ARC) and other CVOs; settings: 120 nmol/kg i.p., 15 min before sacrifice; 2D planes from LSFM; Fig 2A
Glycemic change = settings: single i.p. insulin injection, mean ± SEM
[2] = tested on: control and Tanycyte^ΔVegfa mice; test: Metabolic efficiency; settings: chow, daily i.p. insulin 20 nmol/kg, Fig 5F,G
[3] = tested on: arcuate nucleus of control and Tanycyte^ΔVegfa mice; settings: 2-DG 250 mg/kg with Ex-4_Cy3 120 nmol/kg; data not shown
[4] = tested on: hypothalamus and hindbrain; settings: 2-DG 250 mg/kg i.p. after 5 h food deprivation; Fig 3B
Summary of the method: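 Mice food-deprived 5 h, then given 2-DG (250 mg/kg i.p.). […] Brains were dissected, dehydrated through a tetrahydrofuran series, cleared in dibenzylether and imaged by whole-brain light-sheet microscopy. Signal was autofluorescence-unmixed, and the volume of signal dispersion was quantified. Blood glucose was tracked; mean ± SEM.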

Q: With “Ex-4_VT^750: fluorescent labeled Exendin4 (VT750), Novo Nordisk” as the molecule, how does the “brain regions with Ex-4_VT750 signal after systemic administration” value [1] read?
A: detected in the ME/ARC, OLVT, AP, SFO, and choroid plexus

Q: For “insulin: Insulin (Novorupid, Flex pen, 8-9670-79-202-2), Novo Nordisk”, which “glycemic change (vehicle/insulin), Tanycyte ΔVegfa” value (Glycemic change; Tanycyte^ΔVegfa mice) is on record?
A: 52% ± 2.08%

Q: What about the “glycemic change (vehicle/insulin), controls” value (Glycemic change; control mice) of the same molecule?
A: 62% ± 5.7%

Q: What about the “change in fat oxidation in response to insulin, Tanycyte ΔVegfa mice” value [2] of the same molecule?
A: comparable with vehicle

Q: Which “total fluorescence intensity, control vs Tanycyte ΔVegfa” value [3] does the source give for “Ex-4_Cy3: fluorescent Exendin-4 labeled with Cy3, Novo Nordisk” here?
A: comparable between groups

Q: Which “blood glucose (counter-regulatory response)” value [4] does the source give for `O=CC[C@@H](O)[C@H](O)[C@H](O)CO` [2-DG, 2-deoxyglucose] here?
A: increased
